For experiment [1], the target named is Bifunctional dihydrofolate reductase-thymidylate synthase (Plasmodium falciparum K1, UniProt P13922, A16V/S108T). In words: Binding affinity towards mutant dihydrofolate reductase (A16V+S108T DHFR) of Plasmodium falciparum.
For experiment [2], the target named is Bifunctional dihydrofolate reductase-thymidylate synthase (Plasmodium falciparum K1, UniProt P13922, C59R/I164L/S108N). The experiment in a line: Binding affinity towards mutant dihydrofolate reductase (C59R+S108N+I164L DHFR) of Plasmodium falciparum.
The target of experiment [3] is Bifunctional dihydrofolate reductase-thymidylate synthase (Plasmodium falciparum K1, UniProt P13922, C59R/N51I/S108N). In words: Binding affinity towards mutant dihydrofolate reductase (N51I+C59R+S108N DHFR) of Plasmodium falciparum.
The subject of experiment [4] is KB. In words: In vitro cytotoxicity against Plasmodium falciparum infected KB cell line. The format is functional, cell-based. Particulars: Homo sapiens. A digest of the protocol:
(§1)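 Cytotoxicity (IC50, μM) run against three mammalian lines: Vero (African green monkey kidney fibroblasts), KB (human epidermoid carcinoma) and BC (human breast cancer). Testing followed the Skehan et al. protocol.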

Experiment [5] relates to Vero. The experiment in a line: In vitro cytotoxicity against Plasmodium falciparum infected vero cell line. The format is functional, cell-based. The conditions noted are these: Chlorocebus sabaeus. An outline of the steps: as §1
Experiment [6] deals with Bifunctional dihydrofolate reductase-thymidylate synthase (Plasmodium falciparum K1, UniProt P13922). In words: Binding affinity towards wild-type dihydrofolate reductase of Plasmodium falciparum.
The test system of experiment [7] is BC. In words: Relative antiplasmodial activity to cytotoxicity in Plasmodium falciparum Csl-2 infected BC cells. The format is functional.
In experiment [8] the test system is KB. In words: Relative antiplasmodial activity to cytotoxicity in Plasmodium falciparum Csl-2 infected KB cells. It counts as functional.
Experiment [9] relates to Vero. The experiment in a line: Relative antiplasmodial activity to cytotoxicity in Plasmodium falciparum Csl-2 infected Vero cells. The format is functional.
For experiment [10], the system named is BC. The experiment in a line: Relative antiplasmodial activity to cytotoxicity in Plasmodium falciparum TM4/8.2 infected BC cells. The format is functional.
Experiment [11] deals with KB. The experiment in a line: Relative antiplasmodial activity to cytotoxicity in Plasmodium falciparum TM4/8.2 infected KB cells. The format is functional.
Experiment [12] relates to KB. In words: Relative antiplasmodial activity to cytotoxicity in Plasmodium falciparum V1/S infected KB cells. It counts as functional.
The test system of experiment [13] is Vero. The experiment in a line: Relative antiplasmodial activity to cytotoxicity in Plasmodium falciparum V1/S infected Vero cells. The format is functional.
Experiment [14] relates to Vero. In words: Relative antiplasmodial activity to cytotoxicity in Plasmodium falciparum TM4/8.2 infected Vero cells. It counts as functional.
The test system of experiment [15] is Bifunctional dihydrofolate reductase-thymidylate synthase (Plasmodium falciparum K1), P13922 [UNDEFINED MUTATION]. The experiment in a line: Ratio of binding affinity for mutant (A16V+S108T) to that of wild type dihydrofolate reductase. A digest of the protocol:
(§2)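 Each ratio is Ki for the mutant PfDHFR divided by Ki for wild-type PfDHFR. The recombinant enzymes were expressed in E. coli BL21(DE3)pLysS and purified on methotrexate-Sepharose. Ki was derived assuming inhibitors compete with substrate binding.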

The test system is the same in experiment [16]. The experiment in a line: Ratio of binding affinity for mutant (C59R+S108N+I164L) to that of wild type dihydrofolate reductase. A digest of the protocol:
as §2

Experiment [17] concerns the target Bifunctional dihydrofolate reductase-thymidylate synthase (Plasmodium falciparum K1) (UniProt P13922). The experiment in a line: Ratio of binding affinity for mutant (N51I+C59R+S108N) to that of wild type dihydrofolate reductase. An outline of the steps: as §2
Experiment [18] relates to Bifunctional dihydrofolate reductase-thymidylate synthase (Plasmodium falciparum K1), P13922 [UNDEFINED MUTATION]. In words: Ratio of binding affinity for mutant (N51I+C59R+S108N+I164L) to that of wild type dihydrofolate reductase. An outline of the steps:
as §2

Experiment [19] concerns the target Bifunctional dihydrofolate reductase-thymidylate synthase (Plasmodium falciparum K1, UniProt P13922, C59R/I164L/N51I/S108N). The experiment in a line: Binding affinity towards mutant dihydrofolate reductase (N51I+C59R+S108N+I164L DHFR) of Plasmodium falciparum.
Experiment [20] deals with BC. The experiment in a line: In vitro cytotoxicity against BC cell line. The conditions noted are these: Homo sapiens.

Structures are written as SMILES. pIC50, pKi: −log10 of the molar value.

Sequence of Bifunctional dihydrofolate reductase-thymidylate synthase (Plasmodium falciparum K1), P13922 [UNDEFINED MUTATION] (P13922 whole entry, looked up, stated change not applied): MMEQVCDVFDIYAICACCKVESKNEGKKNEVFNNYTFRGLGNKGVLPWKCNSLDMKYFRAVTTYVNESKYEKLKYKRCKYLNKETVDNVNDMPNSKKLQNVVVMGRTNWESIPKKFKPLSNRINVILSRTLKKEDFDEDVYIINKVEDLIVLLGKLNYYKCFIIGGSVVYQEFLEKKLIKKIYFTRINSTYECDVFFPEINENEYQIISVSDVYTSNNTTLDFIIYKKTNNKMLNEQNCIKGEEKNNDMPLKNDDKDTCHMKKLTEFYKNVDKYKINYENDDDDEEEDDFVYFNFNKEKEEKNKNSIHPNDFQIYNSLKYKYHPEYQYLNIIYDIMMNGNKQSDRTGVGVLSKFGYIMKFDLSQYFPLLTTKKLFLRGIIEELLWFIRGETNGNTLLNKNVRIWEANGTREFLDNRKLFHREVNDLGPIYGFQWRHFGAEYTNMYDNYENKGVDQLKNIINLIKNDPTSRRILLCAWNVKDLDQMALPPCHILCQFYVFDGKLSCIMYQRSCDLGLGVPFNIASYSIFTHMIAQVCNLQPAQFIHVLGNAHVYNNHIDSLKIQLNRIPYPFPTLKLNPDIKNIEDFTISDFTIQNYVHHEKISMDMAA
Sequence of Bifunctional dihydrofolate reductase-thymidylate synthase (Plasmodium falciparum K1, UniProt P13922, C59R/I164L/N51I/S108N) (P13922 whole entry, looked up, stated change not applied): as above
Sequence of Bifunctional dihydrofolate reductase-thymidylate synthase (Plasmodium falciparum K1) (P13922 whole entry, looked up): as the sequence (P13922 whole entry, looked up, stated change not applied) above
Sequence of Bifunctional dihydrofolate reductase-thymidylate synthase (Plasmodium falciparum K1, UniProt P13922, C59R/I164L/S108N) (P13922 whole entry, looked up, stated change not applied): as above
Sequence of Bifunctional dihydrofolate reductase-thymidylate synthase (Plasmodium falciparum K1, UniProt P13922) (P13922 whole entry): as the sequence (P13922 whole entry, looked up, stated change not applied) above
Sequence of Bifunctional dihydrofolate reductase-thymidylate synthase (Plasmodium falciparum K1, UniProt P13922, C59R/N51I/S108N) (P13922 whole entry, looked up, stated change not applied): as above
Sequence of Bifunctional dihydrofolate reductase-thymidylate synthase (Plasmodium falciparum K1, UniProt P13922, A16V/S108T) (P13922 whole entry, looked up, stated change not applied): as above

A word on the pKi: it is the negative decadic logarithm of the Ki, by convention in mol/L. Read a low pKi as a large Ki. A word on the pIC50: it is the negative decadic logarithm of the IC50, by convention in mol/L. Read a low pIC50 as a large IC50. Turning to `NC1=NC(c2ccccc2)N(c2cccc(Cl)c2)C(N)=N1` (stereo not given), the negative-log Ki (pKi) was 7.98 in experiment [1]; 6.66 in [2]; 6.95 in [3]; 7.93 in experiment [6]; 6.01 in [19]. The pIC50 was 4.06 in the experiment on KB [4], 3.60 with Vero [5] and 3.77 in the experiment on BC [20]. The Safety ratio in the experiment on BC [7] is recorded as 672; with KB [8] it was 348; in the experiment with Vero [9], 1000; with BC [10] it was 300; with KB [11], 155; in the experiment on KB [12] it was 109. Also, the values for the Safety ratio in the experiment with Vero [13] and in the experiment with Vero [14] were 312 and 446, respectively. Further, the Ratio in [15] came to 0.9; in experiment [16], 18.5; in experiment [17], 9.5; in experiment [18], 84.1.

Values taken from ChEMBL document CHEMBL1138835, “Inhibitors of multiple mutants of Plasmodium falciparum dihydrofolate reductase and their antimalarial activities” (J Med Chem, 2004).
